# Measured values: ChEMBL document CHEMBL2169863, “Discovery, structure-activity relationship, and biological evaluation of noninhibitory small molecule chaperones of glucocerebrosidase” (J Med Chem, 2012)
# Activity calls are given as the source filed them.
# Experiments:
# [1] = tested on: T1, Lysosomal acid glucosylceramidase (Homo sapiens), P04062 [N409S]; test: Activation of glucocerebrosidase N370S mutant in Gaucher patient spleen homogenates using 4-methylumbelliferone-Glc as substrate assessed as half-maximal activation concentration incubated for 5 mins prior to substrate addition measured after 30 to 45 mins by fluorimetric analysis; assay type: tissue-based
# T1 sequence (whole entry): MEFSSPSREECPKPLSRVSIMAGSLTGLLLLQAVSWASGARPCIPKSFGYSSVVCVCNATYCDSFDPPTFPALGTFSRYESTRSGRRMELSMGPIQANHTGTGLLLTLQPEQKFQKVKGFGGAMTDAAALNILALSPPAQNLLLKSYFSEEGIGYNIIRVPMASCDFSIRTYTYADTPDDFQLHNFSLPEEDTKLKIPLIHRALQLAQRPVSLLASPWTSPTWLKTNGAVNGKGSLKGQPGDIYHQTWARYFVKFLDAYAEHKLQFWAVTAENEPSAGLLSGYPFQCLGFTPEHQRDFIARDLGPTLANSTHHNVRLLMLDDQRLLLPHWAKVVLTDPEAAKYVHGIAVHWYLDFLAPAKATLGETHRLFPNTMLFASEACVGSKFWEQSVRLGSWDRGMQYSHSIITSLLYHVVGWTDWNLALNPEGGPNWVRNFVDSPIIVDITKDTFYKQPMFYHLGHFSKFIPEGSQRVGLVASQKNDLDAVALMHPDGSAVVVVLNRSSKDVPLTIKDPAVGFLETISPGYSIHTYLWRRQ
# Procedure, shortened: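 Spleen homogenate (27 μg final) in pH 5 citrate/phosphate buffer with KCl, NaCl, MgCl₂ and 0.01% Tween-20. Compound was titrated 0.5 nM to 58 μM and preincubated 5 min at room temperature. Reaction used 1 mM 4MU-Glc for 30−45 min at 37 °C and was stopped with NaOH/glycine pH 10. Read-out was fluorescence at Ex 365/Em 440 nm. AC₅₀ is the average of N = 2.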
# [2] = target: Lysosomal alpha-glucosidase (Homo sapiens) (UniProt P10253); test: Activation of alpha-glucosidase using 4-MU-alpha-glucose as substrate
# [3] = Activation of alpha-galactosidase using 4-MU-alpha-galactose as substrate
Activity [1],Activity [2],Activity [3],Structure (SMILES)
2.31 µM,inactive,inactive,Cc1cc(C)n2ncc(C(=O)Nc3ccc(C(C)(C)C)cc3)c2n1
,inactive,inactive,O=C(Nc1ccccc1Sc1ccccc1)c1cnn2c(C(F)(F)F)cc(C3CC3)nc12
6.51 µM,inactive,inactive,Cc1cccc(NC(=O)c2cnn3c(C)cc(C)nc23)c1
,inactive,inactive,O=C(NC1CCCCC1)c1cnn2c(C(F)F)cc(C3CC3)nc12
25.9 µM,inactive,inactive,Cc1cc(C)n2ncc(C(=O)N[C@H]3CC[C@@H](C(C)(C)C)CC3)c2n1
2.06 µM,inactive,inactive,COc1ccc(NC(=O)c2cnn3c(C)cc(C)nc23)cc1Cl
8.19 µM,inactive,inactive,Cc1cc(-c2ccccc2)nc2c(C(=O)Nc3ccc4c(c3)CCC4)cnn12
inactive,inactive,inactive,CC(=O)Nc1cccc(NC(=O)c2cnn3c(C)cc(C)nc23)c1
inactive,inactive,inactive,CC(=O)Nc1ccc(NC(=O)c2cnn3c(C)cc(C)nc23)cc1
inactive,inactive,inactive,COc1cc(NC(=O)c2cnn3c(C)cc(C)nc23)cc(OC)c1OC
12.9 µM,inactive,inactive,CCc1ccc(NC(=O)c2cnn3c(C)cc(-c4ccccc4)nc23)cc1
inactive,inactive,inactive,Cc1cc(C)n2ncc(C(=O)N3CCCC3)c2n1
10.3 µM,inactive,inactive,Cc1cc(C)n2ncc(C(=O)NC3CCCCC3)c2n1
,inactive,inactive,Cc1cc(-c2ccccc2)nc2c(C(=O)Nc3ccc(Cl)c(Cl)c3)cnn12
inactive,inactive,inactive,Cc1cc(C)n2ncc(C(=O)NC(C)C)c2n1
1.63 µM,inactive,inactive,Cc1ccc(NC(=O)c2cnn3c(C)cc(C)nc23)cc1
41.1 µM,inactive,inactive,Cc1cc(C)n2ncc(C(=O)Nc3cccc(C(F)(F)F)c3)c2n1
inactive,inactive,inactive,COc1ccc(NC(=O)c2cnn3c(C)cc(C)nc23)cc1OC
inactive,inactive,inactive,Cc1cc(-c2ccccc2)n2ncc(C(=O)Nc3ccccc3Sc3ccccc3)c2n1
20.6 µM,inactive,inactive,Cc1cc(C)n2ncc(C(=O)Nc3ccc(C#N)cc3)c2n1
51.7 µM,inactive,inactive,Cc1cc(C)n2ncc(C(=O)NCc3ccco3)c2n1
18.3 µM,inactive,inactive,Cc1cc(C)n2ncc(C(=O)Nc3ccccc3Sc3ccccc3)c2n1
8.19 µM,inactive,inactive,Cc1cc(C)n2ncc(C(=O)Nc3ccccc3)c2n1
2.59 µM,inactive,inactive,Cc1cc(C)n2ncc(C(=O)Nc3ccc4c(c3)CCC4)c2n1

Activity [1],Activity [2],Activity [3],Structure (SMILES)
16.3 µM,inactive,inactive,Cc1cc(C)n2ncc(C(=O)Nc3ccccc3C)c2n1
3.26 µM,inactive,inactive,CCc1ccc(NC(=O)c2cnn3c(C)cc(C)nc23)cc1
inactive,inactive,inactive,COc1ccc(NC(=O)c2cnn3c(-c4ccccc4)cc(C)nc23)cc1
25.9 µM,inactive,inactive,Cc1cc(C)n2ncc(C(=O)Nc3cc(Cl)cc(Cl)c3)c2n1
inactive,inactive,inactive,Cc1cc(C)n2ncc(C(=O)Nc3ccncc3)c2n1
163 µM,inactive,inactive,CC(=O)c1ccc(NC(=O)c2cnn3c(C)cc(C)nc23)cc1
1.46 µM,inactive,inactive,Cc1cc(C)n2ncc(C(=O)Nc3ccc(C)c(C)c3)c2n1
inactive,inactive,inactive,CNC(=O)c1cnn2c(C)cc(C)nc12
32.6 µM,inactive,inactive,CC(=O)c1cccc(NC(=O)c2cnn3c(C)cc(C)nc23)c1
inactive,inactive,inactive,Cc1cc(-c2ccccc2)n2ncc(C(=O)Nc3ccc(Cl)c(Cl)c3)c2n1
13 µM,inactive,inactive,Cc1ccc(NC(=O)c2cnn3c(C)cc(C)nc23)c(C)c1
1.46 µM,inactive,inactive,COc1ccc(NC(=O)c2cnn3c(C)cc(C)nc23)cc1F
51.7 µM,inactive,inactive,Cc1cc(C)n2ncc(C(=O)NCc3ccccc3)c2n1
,inactive,inactive,CCc1ccc(NC(=O)c2cnn3c(C(F)F)cc(C4CC4)nc23)cc1
6.51 µM,inactive,inactive,Cc1cc(C)n2ncc(C(=O)Nc3ccc4c(c3)OCO4)c2n1
10.3 µM,inactive,inactive,Cc1cc(C)n2ncc(C(=O)Nc3ccc4c(c3)OCCO4)c2n1
inactive,inactive,inactive,Cc1cc(C)n2ncc(C(=O)Nc3ccc(S(C)(=O)=O)cc3)c2n1
,inactive,inactive,O=C(Nc1ccc2c(c1)CCC2)c1cnn2c(C(F)F)cc(C3CC3)nc12
8.19 µM,inactive,inactive,COc1ccc(NC(=O)c2cnn3c(C)cc(C)nc23)cc1
inactive,inactive,inactive,Cc1cc(C)n2ncc(C(=O)Nc3cccc(C#N)c3)c2n1
32.6 µM,inactive,inactive,Cc1cc(C)n2ncc(C(=O)NCC(C)C)c2n1
inactive,inactive,inactive,Cc1ccc(NC(=O)c2cnn3c(-c4ccccc4)cc(C)nc23)cc1
4.11 µM,inactive,inactive,Cc1cc(C)n2ncc(C(=O)N[C@H]3CC[C@H](C(C)(C)C)CC3)c2n1
